According to ChEMBL document CHEMBL4130623, “Discovery of Highly Potent Pinanamine-Based Inhibitors against Amantadine- and Oseltamivir-Resistant Influenza A Viruses” (J Med Chem, 2018):
The source made the active and inactive calls. The rule behind the calls is not given here.

Experiments:
Assay type in all cases: functional, organism-based
[1] = system: Influenza A virus; experiment: Antiviral activity against Influenza A virus (A/Guangzhou/GIRD/07/2009 (H1N1)) infected in MDCK cells assessed as reduction in virus-induced cytopathic effect at less than cytotoxic MCC level after 48 hrs by microscopic analysis
[2] = system: Influenza A virus; experiment: Antiviral activity against Influenza A virus (A/HK/68) by CCK-8 reagent based assay
[3] = system: Influenza A virus; experiment: Antiviral activity against Influenza A virus (A/WSN/33) by CCK-8 reagent based assay; conditions: A/WSN/1933(H1N1)
[4] = system: Influenza A virus; experiment: Antiviral activity against Influenza A virus (A/Guangzhou/GIRD/07/2009 (H1N1)) infected in MDCK cells assessed as reduction in virus-induced cytopathic effect after 48 hrs by microscopic analysis
Procedure, shortened: (§1)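 MDCK monolayers (5×10^4 cells/well, grown 24 h) were rinsed twice, infected with 100 TCID50 virus for 2 h at 37 °C in 5% CO2, and the inoculum was removed. Two-fold serial compound dilutions in DMEM with 1.5 µg/mL trypsin were added and incubated 48 h at 34 °C. CPE percentage was scored by microscope and EC50 fitted by non-linear regression.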

[5] = system: Influenza A virus; experiment: Antiviral activity against Influenza A virus (A/HK/68(H3N2)) infected in MDCK cells assessed as reduction in virus-induced cytopathic effect after 48 hrs by microscopic analysis; procedure, shortened: as §1
[6] = system: Influenza A virus; experiment: Antiviral activity against Influenza A virus (A/WSN/33 (H1N1)) infected in MDCK cells assessed as reduction in virus-induced cytopathic effect after 48 hrs by microscopic analysis; conditions: A/WSN/1933(H1N1); procedure, shortened: as §1
[7] = system: Influenza A virus; experiment: Antiviral activity against Influenza A virus (A/PR/8/34 (H1N1)) infected in MDCK cells assessed as reduction in virus-induced cytopathic effect after 48 hrs by microscopic analysis; conditions: A/Puerto Rico/8/1934(H1N1); procedure, shortened: as §1
[8] = system: Influenza A virus; experiment: Antiviral activity against Influenza A virus (A/duck/Guangdong/1/1996 (H7N3)) infected in MDCK cells assessed as reduction in virus-induced cytopathic effect after 48 hrs by microscopic analysis; procedure, shortened: as §1
[9] = system: Influenza A virus; experiment: Antiviral activity against Influenza A virus (A/duck/HK/Y280/97 (H9N2)) infected in MDCK cells assessed as reduction in virus-induced cytopathic effect after 48 hrs by microscopic analysis; procedure, shortened: as §1
[10] = system: H3N2 subtype; experiment: Antiviral activity against Influenza A virus (A/Aichi/2/68 (H3N2)) infected in MDCK cells assessed as reduction in virus-induced cytopathic effect after 48 hrs by microscopic analysis; conditions: A/Aichi/2/1968(H3N2); procedure, shortened: as §1

Structure (SMILES) | inhibition [1] | Activity [2] | Activity [3] | EC50 [4] [nM] | other results
Cc1ccsc1CN[C@@H]1C[C@H]2C[C@@H]([C@H]1C)C2(C)C | inactive | Active | Active | – | –
Cc1csc(CN[C@@H]2CC3CC([C@H]2C)C3(C)C)n1 (single isomer, unassigned) | – | Active | Active | 75000 | –
C[C@@H]1C2CC(C[C@H]1NCc1sccc1C1CCCC1)C2(C)C (single isomer, unassigned) | – | – | – | 690 | –
Cc1csc(CN[C@@H]2CC3CC([C@H]2C)C3(C)C)c1 (single isomer, unassigned) | – | Active | Active | 200 | –
C=Cc1ccsc1CN[C@@H]1CC2CC([C@H]1C)C2(C)C (single isomer, unassigned) | – | Active | Active | 1820 | –
C[C@@H]1C2CC(C[C@H]1NCc1ccsc1)C2(C)C (single isomer, unassigned) | – | Active | Active | 28600 | –
C[C@@H]1C2CC(C[C@H]1NCc1cccs1)C2(C)C (single isomer, unassigned) | – | Active | Active | 6420 | –
C[C@@H]1C2CC(C[C@H]1NCc1ccoc1)C2(C)C (single isomer, unassigned) | – | – | – | 60500 | –
C[C@@H]1C2CC(C[C@H]1NCc1cc(C3CC3)cs1)C2(C)C (single isomer, unassigned) | – | Active | Active | 6680 | –
C[C@@H]1C2CC(C[C@H]1NCc1cc(Br)cs1)C2(C)C (single isomer, unassigned) | – | Active | Active | 5160 | –
CCCCc1ccsc1CN[C@@H]1CC2CC([C@H]1C)C2(C)C (single isomer, unassigned) | – | Active | Active | 10300 | –
CCCCc1csc(CN[C@@H]2CC3CC([C@H]2C)C3(C)C)c1 (single isomer, unassigned) | – | – | – | 460 | –
C=C(C)c1csc(CN[C@@H]2CC3CC([C@H]2C)C3(C)C)c1 (single isomer, unassigned) | inactive | – | – | – | –
C=Cc1csc(CN[C@@H]2CC3CC([C@H]2C)C3(C)C)c1 (single isomer, unassigned) | inactive | Active | Active | – | –
CCCc1ccsc1CN[C@@H]1CC2CC([C@H]1C)C2(C)C (single isomer, unassigned) | inactive | Active | Active | – | –
CCCc1csc(CN[C@@H]2CC3CC([C@H]2C)C3(C)C)c1 (single isomer, unassigned) | inactive | Active | Active | – | –
CCOc1ccsc1CN[C@@H]1CC2CC([C@H]1C)C2(C)C (single isomer, unassigned) | inactive | Active | Active | – | –
CCc1ccc(CN[C@@H]2CC3CC([C@H]2C)C3(C)C)s1 (single isomer, unassigned) | inactive | – | – | – | –
CCc1ccsc1CN[C@@H]1CC2CC([C@H]1C)C2(C)C (single isomer, unassigned) | inactive | Active | Active | – | –
CCc1csc(CN[C@@H]2CC3CC([C@H]2C)C3(C)C)c1 (single isomer, unassigned) | inactive | – | – | – | –

Structure (SMILES) | inhibition [1] | Activity [2] | Activity [3] | EC50 [4] [nM] | other results
CSc1ccc(CN[C@@H]2CC3CC([C@H]2C)C3(C)C)s1 (single isomer, unassigned) | inactive | Active | Active | – | –
C[C@@H]1C2CC(C[C@H]1NCc1cc(-c3ccccc3)cs1)C2(C)C (single isomer, unassigned) | inactive | – | – | – | –
C[C@@H]1C2CC(C[C@H]1NCc1cc(-c3ccsc3)cs1)C2(C)C (single isomer, unassigned) | inactive | – | – | – | –
C[C@@H]1C2CC(C[C@H]1NCc1cc(C3CCCC3)cs1)C2(C)C (single isomer, unassigned) | inactive | – | – | – | –
C[C@@H]1C2CC(C[C@H]1NCc1cc(C3CCCCC3)cs1)C2(C)C (single isomer, unassigned) | inactive | – | – | – | –
C[C@@H]1C2CC(C[C@H]1NCc1ccc(-c3ccc(Br)s3)s1)C2(C)C (single isomer, unassigned) | inactive | – | – | – | –
C[C@@H]1C2CC(C[C@H]1NCc1ccc(Br)s1)C2(C)C (single isomer, unassigned) | inactive | – | – | – | –
C[C@@H]1C2CC(C[C@H]1NCc1ccc(C(C)(C)C)s1)C2(C)C (single isomer, unassigned) | inactive | – | – | – | –
C[C@@H]1C2CC(C[C@H]1NCc1ccc(Cl)s1)C2(C)C (single isomer, unassigned) | inactive | – | – | – | –
C[C@@H]1C2CC(C[C@H]1NCc1ccco1)C2(C)C (single isomer, unassigned) | inactive | – | – | – | –
C[C@@H]1C2CC(C[C@H]1NCc1cnccn1)C2(C)C (single isomer, unassigned) | inactive | – | – | – | –
C[C@@H]1C2CC(C[C@H]1NCc1cncnc1)C2(C)C (single isomer, unassigned) | inactive | – | – | – | –
C[C@@H]1C2CC(C[C@H]1NCc1sccc1-c1ccccc1)C2(C)C (single isomer, unassigned) | inactive | – | – | – | –
C[C@@H]1C2CC(C[C@H]1NCc1sccc1-c1ccsc1)C2(C)C (single isomer, unassigned) | inactive | – | – | – | –
C[C@@H]1C2CC(C[C@H]1NCc1sccc1Br)C2(C)C (single isomer, unassigned) | inactive | Active | Active | – | –
C[C@@H]1C2CC(C[C@H]1NCc1sccc1C1CCCCC1)C2(C)C (single isomer, unassigned) | inactive | – | – | – | –
Cc1ccc(CN[C@@H]2CC3CC([C@H]2C)C3(C)C)s1 (single isomer, unassigned) | inactive | Active | Active | – | –
Cc1n[nH]cc1CN[C@@H]1CC2CC([C@H]1C)C2(C)C (single isomer, unassigned) | inactive | – | – | – | –
NC12CC3CC(CC(C3)C1)C2 [AMANTADINE] | – | – | – | > 100000 | EC50 [5]: 1000 nM; EC50 [6]: > 100000 nM; EC50 [7]: > 100000 nM
CCOC(=O)C1=C[C@@H](OC(CC)CC)[C@H](NC(C)=O)[C@@H](N)C1 [OSELTAMIVIR] | – | – | – | – | EC50 [8]: 2670 nM; EC50 [9]: > 10000 nM; EC50 [5]: 2300 nM; EC50 [10]: 990 nM; EC50 [6]: 400 nM; EC50 [7]: 130 nM
